Test results: the EternaBench riboswitch data

System: MS2 coat protein
Assay: apparent Kd, MS2 coat protein; higher = weaker binding; RNA-MaP array
How it was run: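 Incubations were done at room temperature with fluorescently labeled MS2 coat protein at 1.5 nM to 3 μM and designed RNAs transcribed on an Illumina sequencing chip from sequenced DNA templates, with or without input ligand. Apparent Kd is the median of binding curves fitted for each cluster. Designs with fewer than 10 measured clusters were excluded.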

[1] = designed as: ON switch for flavin mononucleotide, no ligand
[2] = ligand present: flavin mononucleotide, designed as: ON switch for flavin mononucleotide
[3] = designed as: OFF switch for flavin mononucleotide, no ligand
[4] = ligand present: flavin mononucleotide, designed as: OFF switch for flavin mononucleotide

| Sequence | apparent Kd [1] [nM] | apparent Kd [2] [nM] | apparent Kd [3] [nM] | apparent Kd [4] [nM] | further results |
| --- | --- | --- | --- | --- | --- |
| CUCUAAUAAUAUUUCAACAUGAGGAUCACCCAUGUAAUCAGCAAGGAUAUGGUCUUGAUAAGAACCCAGAAGGUGCAUAUAGAU | 22.7 | 14.9 | – | – | – |
| UCUAAAAUCGGAGGAUAUUACGAAGACAUGAGGAUCACCCAUGUAGUGGAACACAUAAGUCGCUCUAAGAAGGCCGCAAUUGAC | – | – | 29.5 | 34.6 | – |
| UCCAUGUUAGGAUAUCGGCCACCUUCGACAAAAGUGUACUGCGAGAAGGAACAUGAGGAUCACCCAUGUCUGGG | – | – | 416 | 104 | – |
| UUAUAGGAAGGAUAUACAUGAGGAUCACCCAUGUUCAAACCAACGCACUAUCAUAAAUGUAGAAGGACCAACCC | – | – | 11.9 | 10.1 | – |
| UGGUUUGUCCAUACAUGAGGAUCACCCAUGUAACACUGGCCCAGAAGGCGAAAAUGGCAGCCAGUCGAGGAUAUGGGCUGUAUG | 59.7 | 26.6 | – | – | – |
| UUGUUCAGCCUAGGAUAUGGGCAAACAUGAGGAUCACCCAUGUUGAGGCUACCACAAAGCCUGCACCAGAAGGAGGCCUAUACG | 9.27 | 5.71 | – | – | – |
| ACAUGAGGAUCACCCAUGUAAUAUAUAAAGACUAAAACUAGUUAGGAUAUAUCACAUGUACAGGGAUAGAAGGAACUAGUCUGC | 7.15 | 5.84 | – | – | – |
| CUAAAUUACGCGUAGGAUAUAUUAAAGACUACAUGAGGAUCACCCAUGUCACUUAAACCACGAGAAUAGAAGGACGUAGAAAGAGA | 8.77 | 9.06 | – | – | – |
| GUGAGACAUGAGGAUCACCCAUGUAAGGAUAUUGCCUCGACCAUAUAAACAUAUCGGACAAGAAGGUACAGGAG | – | – | 37.8 | 29.1 | – |
| CGCAAACUAGGAUAUACAGGGCGAAAACGUUUACUUGGAUAACAUGAGGAUCACCCAUGUAGAAGGAGUUCUUA | – | – | 28.9 | 160 | – |
| ACGAAACAAGCGGCCGCCACUUCGUGGUGCUAAGGCUUGAUACUACAUGAGGAUCACCCAUGUCGAAGGACCGGGCUUGCGACUG | – | – | – | – | apparent Kd (designed as: ON switch for tryptophan, no ligand): 53.9 nM; apparent Kd (ligand present: tryptophan, designed as: ON switch for tryptophan): 51.9 nM |
| GAAGCGUGAGCAGGAUAUUUAGACAUGAGGAUCACCCAUGUGUGCUAACUAGAAUGCAGGUUUUUAAAGAAGGGCUCCUAGAUU | 11.4 | 7.11 | – | – | – |
| UUGCUCCAUCAGAAGGUCUACGCACAUGAGGAUCACCCAUGUUCUGGAAUCAUCUUGUGUGCCAAGAAGGAUAUGACUUCAAGU | – | – | 545 | 363 | – |
| AGCCAAUAAGGAUAUACAUUUAGAGAUCAUCGUACAAAGUAACAUGAGGAUCACCCAUGUAGAAGGUAUGCAGC | – | – | 10.2 | 11.3 | – |
| CCUAACUGCGAGAAGGUACAGCGAUAGUGACUGUAAGGAUAUCGGGCGGUGCAUAUCUUAGUAAUACAUGAGGAUCACCCAUGU | – | – | 8.7 | 6.82 | – |
| GCGUGGUAAGGAUAUGUGUACGUCCGGUAGUAUAGCGUACAACAGAAGGUACAUGAGGAUCACCCAUGUGUCCG | – | – | 7.03 | 7.94 | – |
| CUAGAACAUGAGGAUCACCCAUGUCAGGAUAUUCUUGGAUGCAUCCAAGCGAAAACAAGAAGAAGGGACGUAUA | – | – | 10.8 | 10.4 | – |
| GCAGGCGAAGGAUAUACAUGAGGAUCACCCAUGUGUCAAACAAUAAUACCACUCAACUGUAGAAGGUCGGGCGA | – | – | 13.9 | 11.4 | – |
| ACAGCACAUGAGGAUCACCCAUGUCGACAUGUAUUAGGAUAUGAUCCGCGCUAGACACCAUCAGAAGGAAUACCGA | 43 | 23.7 | – | – | – |
| UCAAUAUGUCGUUGACAUGAGGAUCACCCAUGUACUAACUAGCAGGAUAUCGUGAUUAACCCUACCGAGAAGGGCUGUUGUAUU | 40.7 | 34.9 | – | – | – |
| UUCGUCGGACACACACAUGAGGAUCACCCAUGUAUCUCAAUCAGAAGGGUAUCACCGGAUAGGGUACAGGAUAUGACUACUAUA | 43 | 22.3 | – | – | – |
| CGUAACCAAGGAUAUACAUGAGGAUCACCCAUGUAUCGGGUCGGUCUGGGUCCAAUAAGUAGAAGGUGGCUGAU | – | – | 29.3 | 39.7 | – |
| AAUAUGUAAGGAUAUACUGAAAUAAUAAUAAUAAUAAAUGAGUAGAAGGAACAUGAGGAUCACCCAUGUGAAAC | – | – | 8.71 | 8.07 | – |
| GACCCACAUGAGGAUCACCCAUGUCAGGAUAUCCGAUCGUCAAAGACCCAAAUAAUUAGGAGAAGGGACAUUAA | – | – | 15 | 15.4 | – |
| GUAUGGAUAUUCUCACGCUACAUGAGGAUCACCCAUGUUCUAAGAAGGCGGCGAGGUAGAGCAUCCGAGGAUAUUAGAACUCAG | – | – | 21.1 | 76 | – |
| GUACCUCCCAAAGGAUAUGGACCGCAGACAUGAGGAUCACCCAUGUAGGACGCACUGUUUGCGCGCCAGAAGGUUGUUAAUCGC | – | – | 98.5 | 73.2 | – |
